Source: ChEMBL document CHEMBL1157200, “Carboxymethylated pyridoindole antioxidants as aldose reductase inhibitors: Synthesis, activity, partitioning, and molecular modeling” (Bioorg Med Chem, 2008)

Assays:
[1] = Antioxidant activity assessed as inhibition of AAPH-induced peroxidation of DOPC liposome after 80 mins by thiocyanate method; format: functional
Method in brief: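 DOPC unilamellar liposomes (0.8 mM final) in 20 mM phosphate buffer pH 7.4 with AAPH initiator (10 mM final) and varying test concentrations at 50 °C. Aliquots extracted with ice-cold CHCl3/MeOH (2:1) containing BHT; lipid hydroperoxides measured by thiocyanate method, absorbance at 500 nm. IC50 taken at 80 min.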

[2] = Lipophilicity in 1-octanol/phosphate buffer at pH 7.4 assessed as distribution ratio by shake flask method; format: physicochemical; details: octanol/water
Method in brief: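 Shake-flask method at room temperature with mutually saturated phases: compound 100 µM final in 0.1 M phosphate buffer pH 7.4 containing 0.15 M KCl, shaken with 1-octanol for 3 h. Phases separated by 1 h centrifugation; both measured by UV spectrophotometry. D is organic/aqueous total concentration; mean ± SD of ≥3 experiments.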

[3] = target: T1, Aldo-keto reductase family 1 member B1 (Rattus norvegicus, UniProt P07943); test: Inhibition of Wistar rat lens aldose reductase 2
Method in brief: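 Lens ALR2 partially purified from male Wistar rats (8–9 weeks). Reaction: 4.67 mM D,L-glyceraldehyde, 0.11 mM NADPH, 0.067 M phosphate pH 6.2; started with substrate, NADPH loss at 340 nm read 4 min after 1 min lag at 30 °C. Blank lacks substrate and includes inhibitor. IC50 from semilog curves, ≥4 concentrations giving 25–75% inhibition.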

[4] = Inhibition of Wistar rat kidney aldose reductase 1
Method in brief: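 ALR1 partially purified from male Wistar rat kidney by ammonium sulfate fractionation and DEAE treatment. NADPH consumption followed at 340 nm with 20 mM D-glucuronate and 0.12 mM NADPH in 0.1 M phosphate pH 7.2 at 37 °C; inhibitor also in blank. IC50 from linear part of semilog curves, ≥4 concentrations spanning 25–75% inhibition.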

[5] = target: T1, Aldo-keto reductase family 1 member B1; test: Inhibition of Wistar rat lens aldose reductase 2 using NADPH as substrate
Method in brief: (§1)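 Kinetic mode of rat lens ALR2 inhibition from double-reciprocal plots of initial velocity, with D,L-glyceraldehyde or NADPH concentration varied, with or without inhibitor (e.g. 20 µM); NADPH consumption read at 340 nm. Kinetic parameters given as mean ± SD of at least three experiments.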

[6] = target: T1, Aldo-keto reductase family 1 member B1; test: Inhibition of Wistar rat lens aldose reductase 2 using D,L-glyceraldehyde as substrate; method in brief: as §1
[7] = Dissociation constant, acidic pKa of compound; format: physicochemical
Method in brief: (§2)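 Potentiometric titration with glass/saturated calomel electrodes: compound about 2 mM in water, acidified with 0.1 M HCl to pH about 1.8, titrated with 0.1 M NaOH at 22 °C ± 1 °C, ionic strength held at 0.1 M with KCl.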

[8] = Dissociation constant, basic pKa of compound; format: physicochemical; method in brief: as §2

SMILES	IC50 [1] [µM]	D [2]	IC50 [3] [µM]	IC50 [4] [µM]	Ki [5] [µM]	Ki [6] [µM]	pKa [7]	pKa [8]
Cc1ccc2[nH]c3c(c2c1)CN(C)CC3 [DEHYDROSTOBADINE]	72.7	6	> 1000					
O=C([O-])Cc1ccc2[nH]c3c(c2c1)CN(CCc1ccccc1)CC3.[K+]		0.51	16.7	603	10.5	17.7		
Cc1c(C)c2c(c(C)c1O)CCC(C)(C(=O)O)O2 (stereo not given) [TROLOX]	93.5							
CCCC(CCC)C(=O)O [VALPROIC ACID]				56.1				
CN1CC[C@@H]2Nc3ccc(CC(=O)[O-])cc3[C@@H]2C1.[K+] (racemic)		< 0.1	381					
CN1CCc2[nH]c3ccc(CC(=O)[O-])cc3c2C1.[K+]		0.13	54	3080				
O=C([O-])Cc1ccc2c(c1)[C@@H]1CN(Cc3ccccc3)CC[C@@H]1N2.[Na+] (racemic)	75.6	0.2	266	> 3000				
O=C(O)Cc1nn(Cc2nc3cc(C(F)(F)F)ccc3s2)c(=O)c2ccccc12 [ZOPOLRESTAT]			0.005					
Cc1ccc2c(c1)[C@H]1CN(C)CC[C@H]1N2 [STOBADINE]	25.3	2.5	> 1000					
O=C([O-])Cc1ccc2[nH]c3c(c2c1)CN(Cc1ccccc1)CC3.[K+]		0.35	18.2	328	11	17.9	4.34	8.65
